Reference: ChEMBL document CHEMBL1153310, “New prostaglandin derivative for glaucoma treatment” (Bioorg Med Chem Lett, 2009)

Columns and labels:
[1] = tested on: Oryctolagus cuniculus; experiment: Reduction in intraocular pressure in carbomer-induced glaucoma in pigmented rabbit at 0.005%, topical administration continuously for 4 days; format: functional, Eye
Summary of the method: (§1)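 Glaucoma induced by carbomer injection into the anterior chamber; IOP checked every 30 min over the first 3 h, then at least three times daily until stabilized at high levels. Drug instilled topically, once (single-dose) or daily for 5 days (repeated). IOP measured by Tono-Pen tonometer; single-dose readings at 30, 60, 120 and 240 min; AUC in mm Hg h.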

[2] = tested on: Oryctolagus cuniculus; experiment: Reduction in intraocular pressure in carbomer-induced glaucoma in pigmented rabbit at 0.005%, topical administration continuously for 5 days; format: functional, Eye; summary of the method: as §1
[3] = tested on: Oryctolagus cuniculus; experiment: Reduction in intraocular pressure in carbomer-induced glaucoma in pigmented rabbit at 0.005%, topical administration continuously for 3 days; format: functional, Eye; summary of the method: as §1
[4] = tested on: Oryctolagus cuniculus; experiment: Increase in cGMP levels in aqueous humor of carbomer-induced glaucomatous pigmented rabbit at 0.005%, topical administration continuously for 5 days by radioimmunoassay; format: functional, Aqueous humor of eyeball
Summary of the method: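 Aqueous humour taken after 5 days of daily topical instillation at 0.005%. Samples treated with 10% trichloroacetic acid and centrifuged. TCA extracted with 0.5 M tri-n-octylamine in 1,1,2-trichloro-1,2,2-trifluoroethane. cGMP quantified by radioimmunoassay using labelled cGMP.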

[5] = tested on: Oryctolagus cuniculus; experiment: Reduction in intraocular pressure in carbomer-induced glaucoma in pigmented rabbit at 0.005%, topical administration for 1 day; format: functional, Eye; summary of the method: as §1
[6] = tested on: Oryctolagus cuniculus; experiment: Reduction in intraocular pressure in carbomer-induced glaucoma in albino rabbit at 0.005%, topical administration measured after 60 mins; format: functional, Eye; summary of the method: as §1
[7] = tested on: Oryctolagus cuniculus; experiment: Reduction in intraocular pressure in carbomer-induced glaucoma in albino rabbit at 0.005%, topical administration continuously measured after […]; format: functional, Eye; summary of the method: as §1
[8] = tested on: Oryctolagus cuniculus; experiment: Reduction in intraocular pressure in carbomer-induced glaucoma in albino rabbit at 0.005%, topical administration measured after 120 mins; format: functional, Eye; summary of the method: as §1
[9] = tested on: Oryctolagus cuniculus; experiment: Increase in glutathione levels in aqueous humor of normotensive pigmented rabbit at 0.005%, topical administration; format: functional, Aqueous humor of eyeball
Summary of the method: (§2)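 Normotensive rabbits given a single topical instillation at one of three dose levels. Aqueous humour centrifuged at 100.000g, 4 °C for 30 min. Supernatant diluted in phosphate-EDTA buffer and reacted with o-phthaldialdehyde (1 mg/ml) for 15 min at room temperature. Fluorescence read at ex 350/em 420 nm, calibrated with a GSH standard curve.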

[10] = tested on: Oryctolagus cuniculus; experiment: Reduction in intraocular pressure in carbomer-induced glaucoma in pigmented rabbit at 0.005%, topical administration measured after 60 mins; format: functional, Eye; summary of the method: as §1
[11] = tested on: Oryctolagus cuniculus; experiment: Reduction in intraocular pressure in carbomer-induced glaucoma in albino rabbit at 0.005%, topical administration measured after 240 mins; format: functional, Eye; summary of the method: as §1
[12] = tested on: Oryctolagus cuniculus; experiment: Reduction in intraocular pressure in carbomer-induced glaucoma in pigmented rabbit at 0.005%, topical administration measured after 240 mins; format: functional, Eye; summary of the method: as §1
[13] = tested on: Oryctolagus cuniculus; experiment: Reduction in intraocular pressure in carbomer-induced glaucoma in pigmented rabbit at 0.005%, topical administration measured after 30 mins; format: functional, Eye; summary of the method: as §1
[14] = tested on: Oryctolagus cuniculus; experiment: Reduction in intraocular pressure in carbomer-induced glaucoma in pigmented rabbit at 0.005%, topical administration continuously for 2 days; format: functional, Eye; summary of the method: as §1
[15] = tested on: Oryctolagus cuniculus; experiment: Reduction in intraocular pressure in carbomer-induced glaucoma in albino rabbit at 0.005%, topical administration measured after 30 mins; format: functional, Eye; summary of the method: as §1
[16] = tested on: Oryctolagus cuniculus; experiment: Reduction in intraocular pressure in carbomer-induced glaucoma in pigmented rabbit at 0.005%, topical administration measured after 120 mins; format: functional, Eye; summary of the method: as §1
[17] = tested on: Oryctolagus cuniculus; experiment: Increase in glutathione levels in aqueous humor of carbomer-induced glaucomatous pigmented rabbit at 0.005%, topical administration continuously for 5 days by fluorimetry; format: functional, Aqueous humor of eyeball
Summary of the method: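 Carbomer-glaucomatous rabbits given daily topical 0.005% instillation for 5 days. Aqueous humour centrifuged at 100.000g, 4 °C for 30 min. Supernatant diluted in phosphate-EDTA buffer and reacted with o-phthaldialdehyde (1 mg/ml) for 15 min at room temperature. Fluorescence read at ex 350/em 420 nm against a GSH standard curve, in pmol/ml.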

[18] = tested on: Oryctolagus cuniculus; experiment: Effect on intraocular pressure in carbomer-induced glaucoma in pigmented rabbit assessed as AUC at 0.005%, topical administration continuously for 5 days; format: functional, organism-based; conditions: Eye; summary of the method: as §1
[19] = tested on: Oryctolagus cuniculus; experiment: Effect on intraocular pressure in carbomer-induced glaucoma in New Zealand albino rabbit assessed as AUC at 0.005%, topical administration measured after 4 hrs; format: functional, organism-based; design: time < 4 hr; conditions: Eye; summary of the method: as §1
[20] = tested on: Oryctolagus cuniculus; experiment: Effect on intraocular pressure in carbomer-induced glaucoma in pigmented rabbit assessed as AUC at 0.005%, single topical administration measured over 4 hrs by tonometry; conditions: Eye
[21] = tested on: Oryctolagus cuniculus; experiment: Reduction in intraocular pressure in carbomer-induced glaucoma in pigmented rabbit at 0.005%, single topical administration measured over 4 hrs relative to latanoprost; design: scale not given: the % may be the effect or the level left
[22] = tested on: Oryctolagus cuniculus; experiment: Increase in glutathione levels in aqueous humor of normotensive pigmented rabbit at 0.008%, topical administration; format: functional, Aqueous humor of eyeball; summary of the method: as §2
[23] = species: Oryctolagus cuniculus; experiment: Toxicity in New Zealand albino rabbit assessed as tolerability at 0.005% by Draize test; format: organism-based; conditions: in vivo
Summary of the method: (§3)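 Ocular tolerability scored by Draize test in New Zealand albino rabbits at three concentrations, compared with placebo.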

[24] = tested on: Oryctolagus cuniculus; experiment: Reduction in intraocular pressure in carbomer-induced glaucoma in pigmented rabbit at 0.005%, topical administration continuously for 5 days relative to latanoprost; format: functional, Eye; design: scale not given: the % may be the effect or the level left; summary of the method: as §1
[25] = species: Oryctolagus cuniculus; experiment: Toxicity in New Zealand albino rabbit assessed as tolerability at 0.008% by Draize test; format: organism-based; conditions: in vivo; summary of the method: as §3
[26] = tested on: Oryctolagus cuniculus; experiment: Increase in glutathione levels in aqueous humor of normotensive pigmented rabbit at 0.01%, topical administration; format: functional, Aqueous humor of eyeball; summary of the method: as §2
[27] = species: Oryctolagus cuniculus; experiment: Toxicity in New Zealand albino rabbit assessed as tolerability at 0.01% by Draize test; format: organism-based; conditions: in vivo; summary of the method: as §3

Oc1ccc(-c2cc(=S)ss2)cc1
Activity [1]: 22.2 mmHg | Activity [2]: 22 mmHg | Activity [3]: 23 mmHg | Activity [4]: 122 fmol/mL | Activity [5]: 26.7 mmHg | Activity [6]: 28 mmHg | Activity [7]: 25 mmHg | Activity [8]: 26.2 mmHg | Activity [9]: 58.3 pmol/mL | Activity [10]: 29 mmHg | Activity [11]: 25.2 mmHg | Activity [12]: 23.5 mmHg | Activity [13]: 30 mmHg | Activity [14]: 26 mmHg | Activity [15]: 29.5 mmHg | Activity [16]: 26 mmHg | Activity [17]: 60.4 pmol/mL

CC(C)OC(=O)CCC/C=C\C[C@@H]1[C@@H](CC[C@@H](O)CCc2ccccc2)[C@H](O)C[C@@H]1O [LATANOPROST]
Activity [4]: 71.8 fmol/mL | AUC [18]: 2660 mmHg.hr | AUC [19]: 119 mmHg.hr | Activity [9]: 38.7 pmol/mL | AUC [20]: 109 mmHg.hr | Activity [17]: 36.44 pmol/mL

O=C(CCC/C=C\C[C@@H]1[C@@H](CC[C@@H](O)CCc2ccccc2)[C@H](O)C[C@@H]1O)Oc1ccc(-c2cc(=S)ss2)cc1
Activity [21]: 30.8% | Activity [4]: 118 fmol/mL | AUC [18]: 2090 mmHg.hr | Activity [22]: 69.83 pmol/mL | Activity [23]: Non-toxic | AUC [19]: 106 mmHg.hr | Activity [24]: 27% | Activity [25]: Non-toxic | Activity [9]: 60.04 pmol/mL | Activity [26]: 82.89 pmol/mL | AUC [20]: 75.2 mmHg.hr | Activity [27]: Non-toxic | Activity [17]: 65.27 pmol/mL
